Source: PubChem
Most compounds without a hit are left out; they make up all but 2.4% or so of the library.
NR2E3 ag-1 = activates human photoreceptor nuclear receptor NR2E3. Q9Y5X4. GST-NR2E3/biotin-RetCOR TR-FRET, 1536-well. inhibition of corepressor binding, % at 4.78 µM. 320,000 tested, 0.12% active;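 active means percent inhibition above the cutoff of mean plus 3 SD of all tested compounds, set per screening campaign, cut at about 20% in these data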;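 further: 0% = DMSO wells and 100% = biotin wells as full block of FRET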
Target sequence (Q9Y5X4 whole entry, looked up): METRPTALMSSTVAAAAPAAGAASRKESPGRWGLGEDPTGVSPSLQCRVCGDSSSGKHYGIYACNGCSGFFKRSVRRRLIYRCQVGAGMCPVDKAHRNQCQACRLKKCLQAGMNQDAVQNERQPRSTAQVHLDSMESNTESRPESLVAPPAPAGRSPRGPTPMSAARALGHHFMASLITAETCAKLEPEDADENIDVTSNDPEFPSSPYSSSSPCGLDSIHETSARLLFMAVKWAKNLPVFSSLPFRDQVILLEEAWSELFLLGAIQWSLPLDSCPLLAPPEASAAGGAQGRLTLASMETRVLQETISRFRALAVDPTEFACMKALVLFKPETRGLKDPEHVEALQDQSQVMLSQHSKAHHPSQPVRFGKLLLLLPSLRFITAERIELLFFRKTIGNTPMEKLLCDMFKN
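Material – GST-tagged NR2E3 plus biotinylated RetCOR corepressor · Quantity – NR2E3 fusion 1.35 nM · Times – 5 h incubation at 4 °C · Medium – pH 7.5 Tris-based buffer · Technique – TR-FRET, Eu(K)-anti-GST donor, streptavidin-D2 acceptor, ex 340, em 617/671 nm · Benchmarks – high control biotin, low control 0.6% DMSO · Format – 1536-well plates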
Jurkat NFkB inh = inhibitors of the PMA/ionomycin-induced NF-kB reporter in Jurkat cells; 330,000 tested, 0.53% active; PMA/ionomycin-induced NF-kB luciferase reporter, luminescence; inhibition, % at 4 µM; AID 435003; in the data active means inhibition above about 50%
697 NFkB inh = lowers PMA/ionomycin-induced NF-kB signal in 697 B cells; 697 B-cell NF-kB luciferase reporter, 16 h; inhibition, % at 4 µM; 330,000 tested, 0.33% active; AID 435022; in the data active means inhibition above about 35%
aDG glyco up = increases alpha dystroglycan glycosylation. AID 624168. Pro5-aDG cells, alpha-DG glycosylation AlphaScreen (IIH6); 0% Pro5, 100% B10-LARGE cell signal. activation, % at 10 µM. 360,000 tested, 0.22% active;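 active means activation of at least 8% versus controls, or a plate z-score of at least 8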;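 further: Pro5 are CHO cells carrying HIG-tagged alpha-DG that lacks glycosylation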
NR2E3 ag-2 = agonists of human NR2E3 nuclear receptor. 360,000 tested, 0.35% active. inhibition of corepressor binding, % at 3.98 µM. AID 602229. CHO-S Gal4-NCOR/VP16-NR2E3 two-hybrid, luciferase;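 active means inhibition above the mean of all tested compounds plus 3 SD, cut at about 70% in these data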;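 further: 0% = DMSO with NR2E3 transfected cells and 100% = cells lacking NR2E3 construct; higher means lower luciferase signal from less NR2E3 corepressor binding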
MPTP block = inhibitors of mitochondrial permeability transition pore; isolated mouse mitochondria, Ca2+ swelling absorbance, 30 min; inhibition, % at 10 µM; 360,000 tested, 1.4% active; AID 602449;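 active means inhibition of 50% or more, scaled per plate between neutral and stimulator controls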;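 further: 0% = DMSO wells given calcium and 100% = 1 mM EGTA wells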
Jurkat NFkB conf = inhibitors of the PMA/ionomycin-induced NF-kB reporter in Jurkat cells, retest; shares compounds with Jurkat NFkB inh; Jurkat NF-kB luciferase, 16 h; inhibition, % at 4 µM; 2,700 tested, 27% active; AID 435020;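 active means inhibition reaching about 45% at 4 µM in either replicate, limit read from the data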;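 further: plate controls were PMA/ionomycin stimulated DMSO wells for no effect and unstimulated DMSO wells for full effect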
697 NFkB conf = inhibitors of the PMA/ionomycin-induced NF-kB reporter in 697 B cells, retest; shares compounds with 697 NFkB inh; 697 B-cell NF-kB luciferase, 16 h; inhibition, % at 4 µM; 2,000 tested, 35% active; AID 449746; in the data active means inhibition mostly above about 28%, no sharp cut-off; inactive means mostly below about 22%
NR2E3 ag confirm = confirmation of human NR2E3 agonists | inhibition, % at 3.98 µM | shares compounds with NR2E3 ag-2 | CHO-S mammalian two-hybrid NR2E3-NCOR, luciferase luminescence | 2,300 tested, 51% active | AID 624378;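 active means average inhibition above a cutoff equal to the mean inhibition of all tested compounds plus one SD, cut at about 70% in these data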;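 further: 0% = DMSO in NR2E3 cells and 100% = DMSO in cells lacking NR2E3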
GAL4-VP16 luc = counter-screen for NR2E3 agonists: GAL4-VP16 reporter inhibitors | shares compounds with NR2E3 ag-2 | CHO-S GAL4-VP16 luciferase reporter, luminescence | inhibition, % at 3.98 µM | 2,300 tested, 29% active | AID 624379;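 active means mean inhibition above a cutoff equal to the average over all tested compounds plus one standard deviation, cut at about 70% in these data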;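 further: luciferase from a UAS reporter driven by GAL4-VP16 transactivation; 0% = DMSO with VP16-transfected cells and 100% = DMSO with cells lacking VP16; higher means less reporter light so more repression of VP16 activity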
* hit, by the source's call; i = inactive; . = not tested or not shown.

SMILES	NR2E3 ag-1	Jurkat NFkB inh	697 NFkB inh	aDG glyco up	NR2E3 ag-2	MPTP block	Jurkat NFkB conf	697 NFkB conf	NR2E3 ag confirm	GAL4-VP16 luc
O=C(Nc1ccc2[nH]c(=S)sc2c1)Nc1ccccc1F	0	-122	-296	0	-143	1	.	-212	.	.
CN(C(=O)c1ccc(NC(=O)Cc2ccc(NC(=O)C3CCN(C(=O)C4CCCC4)CC3)cc2)cc1)C1CCCC1	.	.	.	0	-36	-2	.	.	.	.
Cn1c(=O)c(C(=O)Nc2ccccn2)c(O)c2ccccc21	3	-75	-300	2	-131	-3	.	-250	.	.
Cc1nnc(SCC(=O)Nc2nsc(-c3ccc(C(C)(C)C)cc3)n2)s1	0	-153	-136	0	-119	0	-82	.	.	.
Cc1ccc(-n2nc3c(=O)n(CC(=O)NC(C)CCc4ccccc4)nc(C)c3c2C)cc1 (stereo not given)	1	53*	16	1	55	6	63*	.	52	65
CCc1ccc(-c2nc(CS(=O)CC(=O)NCc3ccco3)c(C)o2)cc1 (stereo not given)	-2	51*	36*	0	9	-2	56*	35*	.	.
CCC(C)N1C(=O)S/C(=C/c2ccc(N3CCOCC3)cc2C)C1=O (stereo not given)	2	-93	-78	0	-41	1	.	.	.	.
Cc1ccnc(NC(=O)CCCOc2cc(=O)n(C)c3ccccc23)c1	1	66*	61*	0	58	0	58*	48*	73*	28
Cc1cc(C)cc(NC(=O)c2ccc([N+](=O)[O-])o2)c1	.	87*	25	2	84*	-2	48*	.	51	41
Cc1cc(CSc2ccccc2)ccc1NC(=O)c1ccc(CN2CCOCC2)cc1	0	70*	49*	1	9	2	73*	47*	.	.
C=CC(=O)N1C/C(=C/c2ccc(F)cc2)C(=O)/C(=C\c2ccc(F)cc2)C1	.	.	.	0	58	-1	.	.	55	36
CCC(C(=O)NC1CCCCCC1)n1nc(C)c2c(C)n(-c3ccccc3)nc2c1=O (stereo not given)	0	4	-21	0	-15	0	.	.	.	.
Cc1nn(-c2ccccc2)c(C)c1/C=N/NC(=O)c1cc(-c2cccs2)[nH]n1	3	53*	45*	0	-4	2	57*	51*	.	.
CCN(CC)c1ccc2cc(C(=O)Nc3ccccn3)c(=O)oc2c1	5	-156	-365	1	-134	0	-138	-284	.	.
COc1ccccc1C(=O)Nc1nc2ccccc2[nH]1	0	91*	69*	0	82*	-1	93*	67*	77*	42
O=C(NC(=S)Nc1ccccn1)c1ccc(-c2ccccc2)cc1	2	-188	-287	0	-113	1	-55	-432	.	.
CC(C)(C)c1ccc(C(=O)Nc2ccc(CC(=O)O)cc2)o1	0	60*	84*	0	51	1	73*	86*	41	56
C[C@H]1CN([C@@H](C)CO)C(=O)c2cccc(NS(=O)(=O)c3ccc(F)cc3)c2O[C@H]1CN(C)S(=O)(=O)c1cn(C)cn1	.	8	13	0	-22	-2	.	.	.	.
COC(=O)c1cn(NC(=O)c2cc([N+](=O)[O-])ccc2F)c(=O)c2ccccc12	-1	97*	-103	-1	91*	-1	90*	.	82*	66
CC(C)(C)NC(=O)COC(=O)c1cc(S(=O)(=O)N2CCCCC2)ccc1N1CCOCC1	-1	-5	-8	0	-8	-4	.	.	.	.
CC(Oc1ccc(Cl)cc1Cl)c1nc(-c2ccc(NC(=O)c3ccncc3)cc2)no1 (stereo not given)	-3	51*	-3	4	51	40	57*	.	78*	72*
N=c1c2c(n(Cc3ccccc3)c3c1CCC3)CCC2	1	40	2	0	-26	9	.	.	.	.
Cc1c(NC(=O)CSc2nnc3c4ccccc4n(CCc4ccccc4)c3n2)c(=O)n(-c2ccccc2)n1C	1	-32	i	0	2	-1	.	i	.	.
COc1ccc(C(=O)C[n+]2cccc(C)c2C)cc1[N+](=O)[O-]	2	-24	5	0	0	-1	.	.	.	.
Cc1ccc2nc(N3C(=O)C(O)=C(C(=O)c4cc5ccccc5o4)C3c3cccs3)sc2c1 (stereo not given)	7	-141	-247	0	-124	4	.	.	.	.
SMILES	NR2E3 ag-1	Jurkat NFkB inh	697 NFkB inh	aDG glyco up	NR2E3 ag-2	MPTP block	Jurkat NFkB conf	697 NFkB conf	NR2E3 ag confirm	GAL4-VP16 luc
c1ccc(-c2noc(-c3ccc4ccccc4c3)n2)nc1	-2	54*	12	0	48	1	77*	.	19	-44
CC1Cc2ccccc2N1S(=O)(=O)c1cccc(C(=O)N2CCCCC2)c1 (stereo not given)	.	11	4	0	2	-1	.	.	.	.
Cc1cnc(NC(=O)C2CC(=O)N(c3cccc(Cl)c3)C2)s1 (stereo not given)	4	75*	0	0	86*	1	72*	.	100*	52
Oc1ccc(Br)cc1-c1ccnn1-c1ccccc1	4	28	-53	0	-53	2	.	.	.	.
O=C(N/N=C/C(Br)=C/c1ccccc1)c1ccncc1	-6	21	-71	0	-2	3	.	.	.	.
COc1cc(F)ccc1S(=O)(=O)N1CCN(Cc2ccccc2)CC1	4	3	-2	0	-7	2	.	.	.	.
CC(=O)N(/N=C1\Sc2ccccc2C1=O)c1ccc(C)cc1C	-1	2	-207	0	67	1	.	.	62	22
COc1ccccc1C1C(C(=O)c2cc3ccccc3o2)=C(O)C(=O)N1CCN(C)C (stereo not given)	18	12	16	1	6	0	.	.	.	.
CCCS(=O)(=O)c1cnc(C2COc3ccccc3O2)nc1N (stereo not given)	1	48	-14	0	56	0	.	.	43	12
Cc1ccc(NC(=O)c2ccc3c(c2)OCO3)cc1Cl	-1	-200	-287	0	-147	1	-104	-246	.	.
S=C(c1ccc(-c2ccc(Br)cc2)o1)N1CCOCC1	-6	-92	-116	0	-103	2	.	.	.	.
CCN(CC)S(=O)(=O)c1ccc(C)c(NC(=O)CNc2cccc(S(=O)(=O)N3CCCC3)c2)c1	2	2	-41	0	0	1	.	.	.	.
COc1cc(C(=O)NC(=S)Nc2cccc(-c3cc4ccccc4oc3=O)c2)cc(OC)c1OC	0	11	-13	0	-5	12	.	.	.	.
